Consider nine compounds from ChEMBL document CHEMBL1268918, “1,3-Benzoxazole-4-carbonitrile as a novel antifungal scaffold of β-1,6-glucan synthesis inhibitors” (Bioorg Med Chem, 2010).

In brackets after ≈: the same amount, converted by molar mass.

Data set [1] concerns Saccharomyces cerevisiae. The data set is described as follows: Antifungal activity against Saccharomyces cerevisiae YPH500 assessed as concentration required to 50% growth inhibition using alamar blue staining after 18 to 72 hrs by microdilution method. It counts as functional. The method in brief: (§1)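 Serial broth microdilution in RPMI 1640 with 0.165 M MOPS. Inoculum was 1×10³–1×10⁴ cells/mL and incubation ran 18–72 h, both set per strain by growth rate, at 30 °C. MIC-2 is the lowest drug concentration giving 50% growth inhibition versus a drug-free control.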
Background: Resazurin is reduced to fluorescent resorufin, in cell work by metabolically active cells.

The test system of data set [2] is Candida albicans. Kind of data set: Antifungal activity against Candida albicans ATCC 24433 assessed as concentration required to 50% growth inhibition using alamar blue staining after 18 to 72 hrs by microdilution method. The format is functional. The method in brief: as §1
In data set [3] the test system is Nakaseomyces glabratus. Kind of data set: Antifungal activity against Candida glabrata ATCC 48435 assessed as concentration required to 50% growth inhibition using alamar blue staining after 18 to 72 hrs by microdilution method. The format is functional. The method in brief: as §1
Data set [4] relates to Candida tropicalis. Kind of data set: Antifungal activity against Candida tropicalis IAM 4965 assessed as concentration required to 50% growth inhibition using alamar blue staining after 18 to 72 hrs by microdilution method. The format is functional. The method in brief:
as §1

The test system of data set [5] is Pichia kudriavzevii. Kind of data set: Antifungal activity against Candida krusei ATCC 44507 assessed as concentration required to 50% growth inhibition using alamar blue staining after 18 to 72 hrs by microdilution method. The format is functional. The method in brief:
as §1

A short description of data set [6]: Octanol-phosphate buffer partition coefficient, log D of the compound at pH 7.4. It counts as physicochemical. The method in brief: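 Compound was shaken 30 min in equal volumes of n-octanol and phosphate-buffered saline at pH 7.4, then centrifuged at 3000 rpm for 10 min. Each layer was assayed by LC/MS, and log D was taken from the partition ratio.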
Data set [7] in a line: Solubility in water at pH 6.8. The format is physicochemical.
Data set [8] has as its system Candida albicans. Kind of data set: Antifungal activity against FLCZ-susceptible Candida albicans ATCC 90028 assessed as concentration required to 80% growth inhibition using alamar blue staining after 18 to 72 hrs by microdilution method. It counts as functional. The method in brief: (§2)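 Serial broth microdilution in YPD medium (1% yeast extract, 2% peptone, […]). Starting cell density (1 × 10³–1 × 10⁴ cells/mL) and incubation time (18–72 h) were set per strain by growth speed. MIC-1 is the lowest drug concentration giving 80% growth inhibition relative to the drug-free control.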

The subject of data set [9] is Candida albicans. The data set is described as follows: Antifungal activity against FLCZ-resistant Candida albicans ATCC MYA-573 assessed as concentration required to 80% growth inhibition using alamar blue staining after 18 to 72 hrs by microdilution method. The format is functional. The method in brief: as §2
Data set [10] has as its system Candida tropicalis. Kind of data set: Antifungal activity against Candida tropicalis ATCC 44508 assessed as concentration required to 80% growth inhibition using alamar blue staining after 18 to 72 hrs by microdilution method. The format is functional. The method in brief:
(§3)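 Serial dilution in YPD medium (1% yeast extract, 2% peptone, […]), incubated at 37 °C. Inoculum was 1×10³–1×10⁴ cells/mL and incubation 18–72 h, both chosen per strain. MIC-1 is the lowest concentration giving 80% inhibition relative to a drug-free control.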

For data set [11], the system named is Pichia kudriavzevii. The data set is described as follows: Antifungal activity against Candida krusei ATCC 44507 assessed as concentration required to 80% growth inhibition using alamar blue staining after 18 to 72 hrs by microdilution method. The format is functional. The method in brief: as §3
Data set [12] in a line: Metabolic stability in human liver microsomes at 1 uM after 30 mins. The format is ADME, Microsome. The settings on record: read-out: Stability. The method in brief:
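Compound was preincubated with human liver microsomes (0.5 mg/mL protein) in sodium phosphate buffer pH 7.4 for 20 min at 37 °C. NADPH started the reaction, and MeOH stopped it after 30 min. Samples were centrifuged at 4 °C, and parent loss was quantified by LC/MS/MS.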
A general note: Liver microsomes are vesicles of endoplasmic reticulum, rich in cytochrome P450 enzymes.

The test system of data set [13] is Nakaseomyces glabratus. Kind of data set: Antifungal activity against Candida glabrata ATCC 48435 assessed as concentration required to 80% growth inhibition using alamar blue staining after 18 to 72 hrs by microdilution method. It counts as functional. The method in brief: as §3

On to `Cc1c(C#N)c2c(c(N3CC[C@H](N(C)C)C3)c1-c1ccccc1)OCC(C(C)(C)C)=N2`, for which the MIC in [1] was 8 µg/mL (≈ 19.2 µM); in [2] it was greater than 16 µg/mL; in [3], 8 µg/mL (≈ 19.2 µM); in data set [4], 16 µg/mL (≈ 38.4 µM); in [5], greater than 16 µg/mL. Also, the logD in data set [6] was 4.4. Moreover, in data set [7], the solubility was determined as 56 µg/mL (≈ 134 µM).
As for `Cc1c(-c2ccccc2)c(N2CC[C@H](N(C)C)C2)c2oc(C3CCC3)nc2c1C#N`, the logD in data set [6] worked out at 4.5. Further, in data set [7], the solubility is 7 µg/mL (≈ 17.5 µM). For the same compound, the MIC was 0.063 µg/mL (≈ 0.157 µM) in data set [8], 0.125 µg/mL (≈ 0.312 µM) in data set [9], less than 0.016 µg/mL in data set [10] and 0.5 µg/mL (≈ 1.25 µM) in data set [11].
Take `Cc1c(-c2ccccc2)c(N2CC[C@H](N(C)C)C2)n2nc(C(C)(C)C)nc2c1C#N`: the MIC in data set [1] is 0.063 µg/mL (≈ 0.157 µM); in data set [2], greater than 4 µg/mL; in [3], 0.063 µg/mL (≈ 0.157 µM); in data set [4], 0.25 µg/mL (≈ 0.621 µM); in data set [5] it was greater than 4 µg/mL; in data set [8] it was 0.25 µg/mL (≈ 0.621 µM). The MIC in data set [9] came out at 0.5 µg/mL (≈ 1.24 µM); in data set [13], 0.125 µg/mL (≈ 0.311 µM); in data set [10] (read-out: MIC) it was 0.125 µg/mL (≈ 0.311 µM); in [11], 8 µg/mL (≈ 19.9 µM). In addition, the remaining at 0.5 h, 1 µM in [12] was found to be 9%.
With `CN(C)[C@H]1CCN(c2c(-c3ccccc3)cc(C#N)c3oc(C(C)(C)C)nc23)C1`, the MIC is 4 µg/mL (≈ 10.3 µM) in data set [1]; greater than 4 µg/mL in data set [2]; greater than 4 µg/mL in data set [3]; greater than 4 µg/mL in data set [4]; greater than 16 µg/mL in data set [5].
Turning to `Cc1c(-c2ccccc2)c(N2CC[C@H](N(C)C)C2)c2oc(C3CCCC3)nc2c1C#N`, the logD in data set [6] stood at 4.9. The solubility in data set [7] was less than 2 µg/mL. Also, the MIC stood at 0.125 µg/mL (≈ 0.302 µM) in data set [8]; 0.125 µg/mL (≈ 0.302 µM) in data set [9]; 0.032 µg/mL (≈ 0.0772 µM) in data set [13]; 0.063 µg/mL (≈ 0.152 µM) in data set [10] (read-out: MIC); 2 µg/mL (≈ 4.82 µM) in data set [11].
Turning to `CN(C)[C@H]1CCN(c2c(-c3ccccc3)c3c(c4nc(C5CC5)oc24)C(=O)OC3)C1`, in data set [6], the logD came out at 2.6. In [7], the concentration in solution (solubility) came to 310 µg/mL (≈ 768 µM). Besides, the MIC in data set [8] worked out at 1 µg/mL (≈ 2.48 µM); in [9], 1 µg/mL (≈ 2.48 µM); in data set [13], 0.25 µg/mL (≈ 0.62 µM); in [10] (read-out: MIC) it was 0.25 µg/mL (≈ 0.62 µM); in data set [11] it was 2 µg/mL (≈ 4.96 µM).
In the case of `CN(C)[C@H]1CCN(c2c(-c3ccccc3)cc(C#N)c3nc(C(C)(C)C)oc23)C1`, the MIC in data set [1] came out at 0.25 µg/mL (≈ 0.643 µM); in data set [2] it was 16 µg/mL (≈ 41.2 µM); in data set [3] it was 0.25 µg/mL (≈ 0.643 µM); in data set [4], 0.5 µg/mL (≈ 1.29 µM); in [5], 16 µg/mL (≈ 41.2 µM). The compound also showed a logD in data set [6] of 3.8. The compound also displayed a solubility in [7] of 16 µg/mL (≈ 41.2 µM). Further, the remaining at 0.5 h, 1 µM in data set [12] came to 8%.
In the case of `Cc1c(-c2ccccc2)c(N2CC[C@H](N(C)C)C2)n2c(nc3ccccc32)c1C#N`, the MIC in [1] was 0.004 µg/mL (≈ 0.0101 µM); in data set [2] it was greater than 4 µg/mL; in data set [3], 0.063 µg/mL (≈ 0.159 µM); in [4] it was 0.25 µg/mL (≈ 0.632 µM); in data set [5], 0.125 µg/mL (≈ 0.316 µM). The solubility in data set [7] was found to be 5 µg/mL (≈ 12.6 µM).
In the case of `CN(C)[C@H]1CCN(c2c(-c3ccccc3)cc(C#N)c3oc(C(C)(C)C)cc23)C1`, the MIC is 2 µg/mL (≈ 5.16 µM) in data set [1]; greater than 4 µg/mL in data set [2]; greater than 4 µg/mL in data set [3]; 4 µg/mL (≈ 10.3 µM) in [4]; greater than 4 µg/mL in data set [5]. The logD in [6] is 5.4. This compound had a solubility in data set [7] of less than 2 µg/mL. Also, the remaining at 0.5 h, 1 µM in [12] turned out to be 20%.

As usually defined, the MIC is the lowest concentration that inhibits growth of the organism. As usually defined, the logD is lipophilicity at a set pH, counting ionised and neutral species. In general, solubility refers to the concentration that dissolves in the medium under given conditions. Read a low solubility as little dissolved substance.
